Reference: ChEMBL document CHEMBL4765345, “Design, synthesis, and biological evaluation of dual targeting inhibitors of histone deacetylase 6/8 and bromodomain BRPF1” (Eur J Med Chem, 2020)

What was measured:
[1] = Inhibition of HDAC (unknown origin); parameters: species or system Homo sapiens
[2] = biological target: T1, Peregrin (Homo sapiens, UniProt P55201); experiment: Binding affinity to BRPF1 (unknown origin) by Isothermal titration calorimetry
T1 sequence (P55201 whole entry): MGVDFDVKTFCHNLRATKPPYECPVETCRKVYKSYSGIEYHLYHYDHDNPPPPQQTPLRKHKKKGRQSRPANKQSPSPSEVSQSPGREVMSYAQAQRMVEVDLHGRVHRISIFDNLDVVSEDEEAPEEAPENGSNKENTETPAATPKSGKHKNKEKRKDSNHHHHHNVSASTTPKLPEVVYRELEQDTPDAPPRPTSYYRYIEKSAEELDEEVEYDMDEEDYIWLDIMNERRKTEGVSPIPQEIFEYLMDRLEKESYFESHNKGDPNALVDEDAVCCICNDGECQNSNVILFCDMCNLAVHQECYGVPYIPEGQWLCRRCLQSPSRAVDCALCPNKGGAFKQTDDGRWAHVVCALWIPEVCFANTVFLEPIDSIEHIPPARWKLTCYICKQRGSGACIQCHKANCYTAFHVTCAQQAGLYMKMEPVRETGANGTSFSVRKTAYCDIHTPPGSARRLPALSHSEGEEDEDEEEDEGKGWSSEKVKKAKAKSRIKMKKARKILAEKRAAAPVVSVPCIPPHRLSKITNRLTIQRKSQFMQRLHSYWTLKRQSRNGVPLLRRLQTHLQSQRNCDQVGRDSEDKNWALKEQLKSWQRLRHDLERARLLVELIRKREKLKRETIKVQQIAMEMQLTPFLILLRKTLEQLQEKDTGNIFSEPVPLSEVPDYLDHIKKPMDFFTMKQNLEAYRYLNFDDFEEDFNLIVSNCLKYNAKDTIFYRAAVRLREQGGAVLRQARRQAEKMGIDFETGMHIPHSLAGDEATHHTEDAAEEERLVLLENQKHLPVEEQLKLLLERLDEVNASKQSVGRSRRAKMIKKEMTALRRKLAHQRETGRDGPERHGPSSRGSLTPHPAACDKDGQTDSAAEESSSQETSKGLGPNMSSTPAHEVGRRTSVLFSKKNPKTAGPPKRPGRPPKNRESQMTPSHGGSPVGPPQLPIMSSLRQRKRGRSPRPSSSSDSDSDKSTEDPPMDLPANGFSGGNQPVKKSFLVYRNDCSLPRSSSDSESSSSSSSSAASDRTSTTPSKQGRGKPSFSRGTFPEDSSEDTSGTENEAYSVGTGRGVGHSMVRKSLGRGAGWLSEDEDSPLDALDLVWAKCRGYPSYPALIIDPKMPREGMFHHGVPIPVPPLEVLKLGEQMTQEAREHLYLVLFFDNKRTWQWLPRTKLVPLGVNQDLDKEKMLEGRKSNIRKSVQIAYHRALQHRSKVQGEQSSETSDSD
Procedure, shortened: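 Isothermal titration calorimetry with recombinant BRPF1 (200–400 μM) in the injection syringe titrated into ligand (20–40 μM) in the sample cell. Kd was fitted from the titrations and reported with its P99 interval.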

[3] = test system: HL-60; experiment: Antiproliferative activity against human HL60 assessed as reduction in cell growth at 100 uM by CellTiter-non radioactive cell proliferation assay; assay type: functional
[4] = test system: THP-1; experiment: Antiproliferative activity against human THP-1 assessed as reduction in cell growth at 20 uM by CellTiter-non radioactive cell proliferation assay; assay type: functional
[5] = test system: THP-1; experiment: Antiproliferative activity against human THP-1 assessed as reduction in cell growth at 100 uM by CellTiter-non radioactive cell proliferation assay; assay type: functional
[6] = test system: HEK293; experiment: (§1) Cytotoxicity against human HEK293 assessed as reduction in cell viability incubated for 24 hrs by AlamarBlue assay; assay type: cell-based; conditions: hek293, 24 h
Procedure, shortened: (§2)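 HEK293 cells were grown at 37 °C under 5% CO2 in DMEM with 10% FCS and 5 mM glutamine and seeded at 1.5 x 10³ cells per well. Compound at 50 μM was added at once. After 24 h AlamarBlue was added for another 21 h, and fluorescence was read at Ex 560/Em 590 nm. Triplicates over three independent experiments.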

[7] = test system: THP-1; experiment: Antiproliferative activity against human THP-1 assessed as reduction in cell growth at 4 uM by CellTiter-non radioactive cell proliferation assay; assay type: functional
[8] = test system: HL-60; experiment: Antiproliferative activity against human HL60 assessed as reduction in cell growth at 4 uM by CellTiter-non radioactive cell proliferation assay; assay type: functional
Procedure, shortened: (§3)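 HL60 cells plated at 5000 per well and given inhibitor or DMSO vehicle immediately. Compounds diluted from 200x DMSO stocks; three replicates per concentration. Growth read by CellTiter 96 Aqueous (MTS) assay. GI50 is the concentration cutting metabolically active cells by 50% versus DMSO control, taken from absorbance against log concentration.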

[9] = test system: HL-60; experiment: Antiproliferative activity against human HL60 assessed as reduction in cell growth at 20 uM by CellTiter-non radioactive cell proliferation assay; assay type: functional
[10] = test system: THP-1 (Homo sapiens); experiment: Antiproliferative activity against human THP-1 assessed as reduction in metabolically active cells by CellTiter-non radioactive cell proliferation assay
[11] = biological target: T2, Protein deacetylase HDAC6 (Homo sapiens) (UniProt Q9UBN7); experiment: Inhibition of recombinant human HDAC6 at 1 uM using Z-(Ac)Lys-AMC as substrate after 90 mins by fluorescence based micro plate assay
T2 sequence (whole entry): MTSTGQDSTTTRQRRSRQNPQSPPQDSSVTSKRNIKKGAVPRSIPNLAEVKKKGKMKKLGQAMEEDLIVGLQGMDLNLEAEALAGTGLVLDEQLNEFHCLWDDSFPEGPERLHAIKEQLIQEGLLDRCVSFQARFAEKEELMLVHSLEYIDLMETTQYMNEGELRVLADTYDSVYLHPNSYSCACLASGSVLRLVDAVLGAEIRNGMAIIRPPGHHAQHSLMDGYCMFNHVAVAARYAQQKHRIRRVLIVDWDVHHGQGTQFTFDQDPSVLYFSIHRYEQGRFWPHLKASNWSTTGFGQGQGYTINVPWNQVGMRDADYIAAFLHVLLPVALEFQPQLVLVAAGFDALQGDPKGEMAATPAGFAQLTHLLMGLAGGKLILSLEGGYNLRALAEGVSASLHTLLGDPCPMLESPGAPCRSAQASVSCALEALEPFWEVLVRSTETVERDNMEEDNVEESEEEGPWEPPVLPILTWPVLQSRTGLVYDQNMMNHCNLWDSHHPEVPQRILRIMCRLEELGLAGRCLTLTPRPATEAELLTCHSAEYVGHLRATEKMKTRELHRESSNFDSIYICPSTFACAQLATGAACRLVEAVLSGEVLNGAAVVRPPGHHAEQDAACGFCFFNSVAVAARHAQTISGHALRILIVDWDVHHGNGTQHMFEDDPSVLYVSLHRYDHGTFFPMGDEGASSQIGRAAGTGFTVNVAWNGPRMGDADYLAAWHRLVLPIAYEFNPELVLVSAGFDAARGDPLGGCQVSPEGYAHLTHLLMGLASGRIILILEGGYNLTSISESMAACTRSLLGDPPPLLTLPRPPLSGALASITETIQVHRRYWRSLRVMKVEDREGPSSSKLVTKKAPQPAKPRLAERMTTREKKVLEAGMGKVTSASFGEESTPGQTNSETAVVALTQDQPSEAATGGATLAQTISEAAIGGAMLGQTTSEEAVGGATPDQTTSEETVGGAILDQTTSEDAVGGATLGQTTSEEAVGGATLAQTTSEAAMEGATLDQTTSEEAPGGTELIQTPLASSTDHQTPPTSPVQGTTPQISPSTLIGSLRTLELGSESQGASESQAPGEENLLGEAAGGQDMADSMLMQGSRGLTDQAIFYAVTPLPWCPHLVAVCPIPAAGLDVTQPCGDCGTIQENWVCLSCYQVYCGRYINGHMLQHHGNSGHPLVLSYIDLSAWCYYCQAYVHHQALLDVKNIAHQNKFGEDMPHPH
Procedure, shortened: (§4)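 Recombinant human HDAC1 or HDAC6 incubated 90 min at 37 °C with 10.5 μM ZMAL (Z-(Ac)Lys-AMC) and increasing inhibitor concentrations, using a homogeneous fluorescence assay. Fluorescence read at Ex 390/Em 460 nm.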

[12] = biological target: Histone deacetylase 1 (Homo sapiens, UniProt Q13547); experiment: Inhibition of recombinant human HDAC1 using Z-(Ac)Lys-AMC as substrate after 90 mins by fluorescence based micro plate assay; procedure, shortened: as §4
[13] = biological target: T2, Protein deacetylase HDAC6 (Homo sapiens); experiment: Inhibition of recombinant human HDAC6 at 10 uM using Z-(Ac)Lys-AMC as substrate after 90 mins by fluorescence based micro plate assay; procedure, shortened: as §4
[14] = biological target: T3, Histone deacetylase 8 (Homo sapiens, UniProt Q9BY41); experiment: Inhibition of human recombinant HDAC8 using H2N-Arg-His-Lys(Ac)-Lys(Ac)-AMC as substrate after 90 mins by fluorescence based micro plate assay
T3 sequence (Q9BY41 whole entry): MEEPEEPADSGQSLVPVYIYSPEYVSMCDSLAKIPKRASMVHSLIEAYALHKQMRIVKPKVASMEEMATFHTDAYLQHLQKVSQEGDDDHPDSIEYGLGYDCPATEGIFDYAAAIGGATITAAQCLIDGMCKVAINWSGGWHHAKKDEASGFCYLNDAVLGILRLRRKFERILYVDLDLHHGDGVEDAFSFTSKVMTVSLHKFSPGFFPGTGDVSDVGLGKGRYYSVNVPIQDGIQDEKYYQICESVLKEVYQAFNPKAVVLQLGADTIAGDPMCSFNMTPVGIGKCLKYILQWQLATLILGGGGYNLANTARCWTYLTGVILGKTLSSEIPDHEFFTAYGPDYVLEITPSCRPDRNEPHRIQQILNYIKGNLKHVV

[15] = as §1; assay type: cell-based; conditions: HEK293 cells, read-out: INH; procedure, shortened: as §2
[16] = Stability of the compound in phosphate buffer at pH 7.4 measured after 4 days; assay type: physicochemical; conditions: pH 7.4, 96 h, time 4 day
Procedure, shortened: (§5)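 Compounds were incubated at 37 °C in DMEM (cellular assay conditions) or in PBS pH 7.4 (in vitro assay conditions) for various times up to 4 days. The parent compound and any hydrolysis products were detected and quantified by HPLC.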

[17] = test system: HL-60; experiment: Antiproliferative activity against human HL60 assessed as reduction in cell growth at 1 uM by CellTiter-non radioactive cell proliferation assay; assay type: functional
[18] = test system: THP-1; experiment: Antiproliferative activity against human THP-1 assessed as reduction in cell growth at 1 uM by CellTiter-non radioactive cell proliferation assay; assay type: functional
[19] = biological target: T4, Protein deacetylase HDAC6 (Homo sapiens, UniProt Q9UBN7); experiment: Inhibition of recombinant human HDAC6 using Z-(Ac)Lys-AMC as substrate after 90 mins by fluorescence based micro plate assay; procedure, shortened: as §4
T4 sequence (Q9UBN7 whole entry): T2 sequence (whole entry)

[20] = Chemical stability of the compound in standard cellular assay conditions measured after 4 days; assay type: physicochemical; conditions: 96 h; time 4 day; procedure, shortened: as §5
[21] = test system: HL-60; experiment: Antiproliferative activity against human HL60 assessed as reduction in cell growth at 50 uM by CellTiter-non radioactive cell proliferation assay; assay type: functional; procedure, shortened: as §3

Histone deacetylase 1, sequence (Q13547 whole entry): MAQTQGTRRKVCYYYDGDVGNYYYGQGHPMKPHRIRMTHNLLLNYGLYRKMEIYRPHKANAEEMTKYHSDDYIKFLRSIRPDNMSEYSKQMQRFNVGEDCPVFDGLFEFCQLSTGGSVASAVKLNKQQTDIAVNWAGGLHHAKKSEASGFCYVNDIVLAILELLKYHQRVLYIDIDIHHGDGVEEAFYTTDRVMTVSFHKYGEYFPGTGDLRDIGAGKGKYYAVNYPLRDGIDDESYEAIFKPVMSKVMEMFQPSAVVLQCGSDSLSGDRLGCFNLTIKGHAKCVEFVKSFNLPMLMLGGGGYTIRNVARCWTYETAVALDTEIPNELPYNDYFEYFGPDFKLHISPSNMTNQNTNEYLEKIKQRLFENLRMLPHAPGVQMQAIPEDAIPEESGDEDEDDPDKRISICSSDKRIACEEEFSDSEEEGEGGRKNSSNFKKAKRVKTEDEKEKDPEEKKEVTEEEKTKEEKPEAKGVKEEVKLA

IC50 [12] [µM]	IC50 [14] [µM]	Kd ([2]; read-out: Kd) [µM]	Compound	inhibition at 100 µM [3] [%]	inhibition at 20 µM [4] [%]	inhibition at 100 µM [5] [%]	inhibition at 4 µM [8] [%]	inhibition at 20 µM [9] [%]	inhibition at 1 µM [17] [%]	inhibition at 1 µM [18] [%]	other results
–	–	–	O=C(CCCCCCOc1ccccc1C(=O)Nc1ncnc2[nH]cnc12)NO	–	–	–	–	–	–	–	IC50 [1]: 0.26 µM; Kd [2]: 2.7 µM
–	–	–	COC(=O)c1ccc(OC)c(S(=O)(=O)Nc2ccc3c(c2)cc(C)c(=O)n3C)c1	66	101	102	39	44	–	–	Activity [6]: Non-Toxic; inhibition at 4 µM [7]: 40%; GI50 [10]: 5.5 µM
5.2	0.956	4.08	COc1ccc(C(=O)NO)cc1NCc1ccc(OCCCCC(=O)Nc2ccc3c(c2)cc(C)c(=O)n3C)cc1	0	0	–	0	0	–	–	inhibition [11]: 50%; inhibition [13]: 68%; cytotoxicity at 24 h [15]: 15%
0.545	0.36	1.5	Cc1cc2cc(NS(=O)(=O)Cc3ccc(C(=O)NO)cc3)ccc2n(C)c1=O	27	8	89	–	0	5	0	Stabilty [16]: Stable; IC50 [19]: 0.152 µM; Stabilty [20]: Stable
–	–	–	Cc1cc2cc(NC(=O)c3ccc(S(=O)(=O)Nc4ccc5c(c4)cc(C)c(=O)n5C)cc3)ccc2n(C)c1=O	–	84	73	–	55	20	0	inhibition at 50 µM [21]: 48%
